Reference: ChEMBL document CHEMBL1806419, “18β-Glycyrrhetinic acid derivatives induced mitochondrial-mediated apoptosis through reactive oxygen species-mediated p53 activation in NTUB1 cells” (Bioorg Med Chem, 2011)
Active and inactive are the calls of the source. The rule behind the calls is not given here.

Key:
[1] = Cytotoxicity against human NTUB1 cells assessed as cell viability at 10 uM after 72 hrs by MTT assay relative to control; type: functional; settings: NTUB1, 72 h, read-out: Activity
Procedure, shortened: (§1)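 Cells seeded 1800/well in 96-well plates, preincubated overnight at 37 °C, then exposed to graded concentrations for 72 h at 37 °C (NTUB1, PC3 in RPMI 1640; SV-HUC1 in F12; 10% FBS, 5% CO2). MTT (2 mg/mL) added 3 h, formazan dissolved in DMSO, absorbance 540 nm; viability as percent of control; IC50 by median-effect analysis, mean ± SD.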

[2] = Cytotoxicity against human NTUB1 cells assessed as cell viability at 3 uM after 72 hrs by MTT assay relative to control; type: functional; settings: NTUB1, 72 h, read-out: Activity; procedure, shortened: as §1
[3] = Cytotoxicity against human NTUB1 cells after 72 hrs by MTT assay; type: functional, cell-based; settings: NTUB1, 72 h; procedure, shortened: as §1
[4] = Cytotoxicity against human NTUB1 cells assessed as cell viability at 5 uM after 72 hrs by MTT assay relative to control; type: functional; settings: NTUB1, 72 h, read-out: Activity; procedure, shortened: as §1
[5] = Cytotoxicity against human NTUB1 cells assessed as cell viability at 50 uM after 72 hrs by MTT assay relative to control; type: functional; settings: NTUB1, 72 h, read-out: Activity; procedure, shortened: as §1
[6] = Cytotoxicity against human NTUB1 cells assessed as cytotoxic inhibition at 1 uM after 72 hrs by MTT assay relative to control; settings: NTUB1, 72 h
[7] = Cytotoxicity against human NTUB1 cells assessed as cell viability at 30 uM after 72 hrs by MTT assay relative to control; type: functional; settings: NTUB1, 72 h, read-out: Activity; procedure, shortened: as §1
PC-3 = assay: Cytotoxicity against human PC3 cells after 72 hrs by MTT assay; type: functional, cell-based; procedure, shortened: as §1
[8] = Cytotoxicity against immortalized human SV-HUC1 cells after 72 hrs by MTT assay; type: cell-based; settings: sv-huc1, 72 h; procedure, shortened: as §1
[9] = Cell cycle arrest in human NTUB1 cells assessed as accumulation at G1 phase at 1 mM after 24 hrs by propidium iodide staining based flow cytometric analysis (reference value: 50.64%); type: functional
Procedure, shortened: (§2)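 8×10^5 NTUB1 cells plated, treated 24 h (alongside 10 µM cisplatin, 1 mM NAC, 50 µM H2O2 controls); harvested by trypsinization, fixed overnight in ice-cold MeOH at −20 °C, stained with 50 µg/mL propidium iodide plus 50 µg/mL RNase A in PBS 30 min at room temperature; cell-cycle phase fractions and sub-G1 (apoptotic) DNA content by FACScan flow cytometry; three independent experiments.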

[10] = Decrease in ROS generation in human NTUB1 cells at 1 mM after 24 hrs by H2DCFDA staining based flow cytometeric analysis relative to control; type: functional; design: scale not given: the % may be the effect or the level left
Procedure, shortened: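 NTUB1 cells (3×10^5 per 6 cm dish) treated 24 h (20 µM cisplatin and 1 mM NAC controls; medium-only control); 10 µM H2DCFDA added 30 min before harvest; trypsinized, PBS-washed, DCF green fluorescence (525 nm band pass, region M1) measured immediately by flow cytometry; percent change vs control; mean ± SD, n = 3.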

[11] = Cell cycle arrest in human NTUB1 cells assessed as accumulation at subG1 phase at 1mM after 24 hrs by propidium iodide staining based flow cytometric analysis (reference value: 6.68%); type: functional; procedure, shortened: as §2
[12] = Cell cycle arrest in human NTUB1 cells assessed as accumulation at S phase at 1 mM after 24 hrs by propidium iodide staining based flow cytometric analysis (reference value: 20.37%); type: functional; procedure, shortened: as §2
[13] = Cell cycle arrest in human NTUB1 cells assessed as accumulation at G2/M phase at 1 mM after 24 hrs by propidium iodide staining based flow cytometric analysis (reference value: 20.37%); type: functional; procedure, shortened: as §2
[14] = Induction of apoptosis in human NTUB1 cells assessed as increase in JC-1 probe monomers at 10 uM after 24 hrs by flow cytometric analysis; type: functional
Procedure, shortened: (§3)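 NTUB1 bladder carcinoma cells (3 × 10^5) in RPMI 1640 with 10% FBS at 37 °C, 5% CO2, exposed to test agent (10, 25 or 50 µM) with 10 µM CCCP as positive control. Stained 30 min with 1 µM JC-1 in medium, washed, trypsinised, resuspended in PBS/2% BSA. Flow cytometry read green monomer and red aggregate fluorescence; the aggregate/monomer ratio represents membrane potential.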

[15] = Induction of apoptosis in human NTUB1 cells assessed as decrease in JC-1 aggregation at 10 uM after 24 hrs by flow cytometric analysis; type: functional; design: scale not given: the % may be the effect or the level left; procedure, shortened: as §3

Row | SMILES | IC50 [3] [µM] | also measured
1 | C=C(C)[C@@H]1CC[C@]2(C)[C@H](C(=O)C=C3[C@@H]4C[C@@](C)(C(=O)NC(C)C)CC[C@]4(C)CC[C@]32C)[C@@]1(C)CCC(=O)OC | 13.1 | viability at 10 µM [1]: 27%; viability at 3 µM [2]: 25%; viability at 5 µM [4]: 24%; viability at 50 µM [5]: 71%; cytotoxic inhibition at 1 µM [6]: 40%; viability at 30 µM [7]: 67%
2 | C=C(C)[C@@H]1CC[C@]2(C)[C@H](C(=O)C=C3[C@@H]4C[C@@](C)(C(=O)NC(C)C)CC[C@]4(C)CC[C@]32C)[C@@]1(C)CCC(=O)NCC | 12.8 | Activity (PC-3): Active; Activity [8]: Non-toxic
3 | CC1(C)OC(=O)CC[C@]2(C)[C@H]3C(=O)C=C4[C@@H]5C[C@@](C)(C(=O)OCc6ccccc6)CC[C@]5(C)CC[C@@]4(C)[C@]3(C)CC[C@@H]12 | 57.6 | –
4 | C=C(C)[C@@H]1CC[C@]2(C)[C@H](C(=O)C=C3[C@@H]4C[C@@](C)(C(=O)OC)CC[C@]4(C)CC[C@]32C)[C@@]1(C)CCC(=O)O | 20.7 | –
5 | C=C(C)[C@@H]1CC[C@]2(C)[C@H](C(=O)C=C3[C@@H]4C[C@@](C)(C(=O)NC(C)C)CC[C@]4(C)CC[C@]32C)[C@@]1(C)CCC(=O)OC(C)C | 29.2 | –
6 | C=C(C)[C@@H]1CC[C@]2(C)[C@H](C(=O)C=C3[C@@H]4C[C@@](C)(C(=O)OCc5ccccc5)CC[C@]4(C)CC[C@]32C)[C@@]1(C)CCC(=O)OC(C)C | 18.2 | –
7 | C=C(C)[C@@H]1CC[C@]2(C)[C@H](C(=O)C=C3[C@@H]4C[C@@](C)(C(=O)OCc5ccccc5)CC[C@]4(C)CC[C@]32C)[C@@]1(C)CCC(=O)NC(C)C | 30.1 | –
8 | C=C(C)[C@@H]1CC[C@]2(C)[C@H](C(=O)C=C3[C@@H]4C[C@@](C)(C(=O)OC)CC[C@]4(C)CC[C@]32C)[C@@]1(C)CCC(=O)NC(C)C | 31.4 | –
9 | CC1(C)C(=O)CC[C@]2(C)[C@H]3C(=O)C=C4[C@@H]5C[C@@](C)(C(=O)OCc6ccccc6)CC[C@]5(C)CC[C@@]4(C)[C@]3(C)CC[C@@H]12 | 20.2 | –
10 | CC1(C)OC(=O)CC[C@]2(C)[C@H]3C(=O)C=C4[C@@H]5C[C@@](C)(C(=O)O)CC[C@]5(C)CC[C@@]4(C)[C@]3(C)CC[C@@H]12 | 73.5 | –
11 | CC1(C)OC(=O)CC[C@]2(C)[C@H]3C(=O)C=C4[C@@H]5C[C@@](C)(C(=O)Nc6ccccc6)CC[C@]5(C)CC[C@@]4(C)[C@]3(C)CC[C@@H]12 | 16 | –
12 | C=C(C)[C@@H]1CC[C@]2(C)[C@H](C(=O)C=C3[C@@H]4C[C@@](C)(C(=O)OCc5ccccc5)CC[C@]4(C)CC[C@]32C)[C@@]1(C)CCC(=O)NCC | 42.7 | –
13 | C=C(C)[C@@H]1CC[C@]2(C)[C@H](C(=O)C=C3[C@@H]4C[C@@](C)(C(=O)OCc5ccccc5)CC[C@]4(C)CC[C@]32C)[C@@]1(C)CCC(=O)OC | 9.41 | viability at 10 µM [1]: 50%; viability at 3 µM [2]: 22%; viability at 5 µM [4]: 20%; viability at 50 µM [5]: 68%; cytotoxic inhibition at 1 µM [6]: 32%; viability at 30 µM [7]: 66%
14 | C=C(C)[C@@H]1CC[C@]2(C)[C@H](C(=O)C=C3[C@@H]4C[C@@](C)(C(=O)Nc5ccccc5)CC[C@]4(C)CC[C@]32C)[C@@]1(C)CCC(=O)O | 3.31 | –
15 | C=C(C)[C@@H]1CC[C@]2(C)[C@H](C(=O)C=C3[C@@H]4C[C@@](C)(C(=O)NC(C)C)CC[C@]4(C)CC[C@]32C)[C@@]1(C)CCC(=O)O | 17.5 | –
16 | CC(=O)N[C@@H](CS)C(=O)O [ACETYLCYSTEINE] | – | Activity [9]: 44.4%; Activity [10]: 26.1%; Activity [11]: 2.66%; Activity [12]: 29.2%; Activity [13]: 20.2%
17 | C=C(C)[C@@H]1CC[C@]2(C)[C@H](C(=O)C=C3[C@@H]4C[C@@](C)(C(=O)OCc5ccccc5)CC[C@]4(C)CC[C@]32C)[C@@]1(C)CCC(=O)NCCC | 49.4 | –
18 | C=C(C)[C@@H]1CC[C@]2(C)[C@H](C(=O)C=C3[C@@H]4C[C@@](C)(C(=O)NC(C)C)CC[C@]4(C)CC[C@]32C)[C@@]1(C)CCC(=O)NCCC | > 50 | –
19 | C=C(C)[C@@H]1CC[C@]2(C)[C@H](C(=O)C=C3[C@@H]4C[C@@](C)(C(=O)NC(C)C)CC[C@]4(C)CC[C@]32C)[C@@]1(C)CCC(=O)OCC | 19.4 | Activity (PC-3): Active; Activity [8]: Non-toxic
20 | COC(=O)[C@@]1(C)CC[C@]2(C)CC[C@]3(C)C(=CC(=O)[C@@H]4[C@@]5(C)CCC(=O)C(C)(C)[C@@H]5CC[C@]43C)[C@@H]2C1 | 56.5 | –
21 | CC1(C)[C@@H](O)CC[C@]2(C)[C@H]3C(=O)C=C4[C@@H]5C[C@@](C)(C(=O)O)CC[C@]5(C)CC[C@@]4(C)[C@]3(C)CC[C@@H]12 [ENOXOLONE] | 27.3 | –
22 | CC(C)NC(=O)[C@@]1(C)CC[C@]2(C)CC[C@]3(C)C(=CC(=O)[C@@H]4[C@@]5(C)CCC(=O)OC(C)(C)[C@@H]5CC[C@]43C)[C@@H]2C1 | 25.7 | –
23 | C=C(C)[C@@H]1CC[C@]2(C)[C@H](C(=O)C=C3[C@@H]4C[C@@](C)(C(=O)OCc5ccccc5)CC[C@]4(C)CC[C@]32C)[C@@]1(C)CCC(=O)OCC | 27.8 | –
24 | COC(=O)[C@@]1(C)CC[C@]2(C)CC[C@]3(C)C(=CC(=O)[C@@H]4[C@@]5(C)CCC(=O)OC(C)(C)[C@@H]5CC[C@]43C)[C@@H]2C1 | 24.3 | –
25 | C=C(C)[C@@H]1CC[C@]2(C)[C@H](C(=O)C=C3[C@@H]4C[C@@](C)(C(=O)OCc5ccccc5)CC[C@]4(C)CC[C@]32C)[C@@]1(C)CCC(=O)O | 2.34 | –
26 | C=C(C)[C@@H]1CC[C@]2(C)[C@H](C(=O)C=C3[C@@H]4C[C@@](C)(C(=O)OC)CC[C@]4(C)CC[C@]32C)[C@@]1(C)CCC(=O)OC(C)C | 25.3 | –
27 | N#CC(C#N)=NNc1cccc(Cl)c1 [CARBONYL CYANIDE M-CHLOROPHENYLHYDRAZONE] | – | Activity [14]: 52.06%; Activity [15]: 48.42%
28 | CC1(C)C(=O)CC[C@]2(C)[C@H]3C(=O)C=C4[C@@H]5C[C@@](C)(C(=O)O)CC[C@]5(C)CC[C@@]4(C)[C@]3(C)CC[C@@H]12 | 18.6 | –
